Data reported in ChEMBL document CHEMBL1131153, “Metabolites of the angiotensin II antagonist tasosartan: the importance of a second acidic group” (J Med Chem, 1998).

Columns and labels:
Rattus norvegicus [1] = assay: Compound was evaluated for maximum decrease in mean arterial pressure after an intragastric dose of 10.0 mg/kg in rats; format: functional, Artery
Summary of the method: (§1)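 Goldblatt 2K-1C model: Sprague-Dawley rats (150 g) under pentobarbital (50 mg/kg ip) had the left renal artery clipped with a silver wire (0.2 mm internal diameter). Hypertension developed over 4–7 weeks, then the right carotid was cannulated under pentobarbital and saline infused at 5 µL/min. Dosing by gastric gavage in 0.5% methyl cellulose, 5 mL/kg. MAP recorded for 24 h; maximum fall reported, mean ± SE, 6–12 rats/group.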

Rattus norvegicus [2] = assay: Compound was evaluated for maximum decrease in mean arterial pressure after an intragastric dose of 3.0 mg/kg in rats; format: functional, Artery; summary of the method: as §1
Rattus norvegicus [3] = assay: Compound was evaluated for maximum decrease in mean arterial pressure after an intravenous dose of 0.10 mg/kg in rats; format: functional, Artery; settings: dose 0.1 mg/kg
Summary of the method: (§2)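 Renal hypertension produced in 150 g Sprague-Dawley rats by clipping the left renal artery (silver wire, 0.2 mm ID), used after 4–7 weeks. Right carotid cannulated under pentobarbital (50 mg/kg ip) with saline infusion at 5 µL/min. Intravenous dosing, then MAP and heart rate monitored over 24 h. Maximum MAP decrease reported as mean ± SE versus vehicle-treated rats.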

Rattus norvegicus [4] = assay: Compound was evaluated for maximum decrease in mean arterial pressure after an intravenous dose of 0.03 mg/kg in rats; format: functional, Artery; summary of the method: as §2
[5] = biological target: T1, Angiotensin II receptor (AT-1) type-1 (Rattus norvegicus, UniProt P29089+P25095); assay: Compound was evaluated for the in vitro inhibition of specific binding of [125I]-A II to Angiotensin II receptor, type 1 from rat adrenal membranes.; format: cell membranes, Membrane
T1 sequence (P29089 whole entry): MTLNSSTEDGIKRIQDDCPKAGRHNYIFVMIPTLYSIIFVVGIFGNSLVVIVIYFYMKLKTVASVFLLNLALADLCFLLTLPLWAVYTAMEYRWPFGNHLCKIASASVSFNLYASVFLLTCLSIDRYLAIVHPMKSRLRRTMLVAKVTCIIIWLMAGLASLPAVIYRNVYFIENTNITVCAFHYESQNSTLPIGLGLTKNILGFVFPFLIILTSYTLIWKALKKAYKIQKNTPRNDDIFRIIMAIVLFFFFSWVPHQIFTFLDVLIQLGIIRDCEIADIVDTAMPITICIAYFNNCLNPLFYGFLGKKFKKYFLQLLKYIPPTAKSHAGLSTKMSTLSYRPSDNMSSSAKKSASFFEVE
T1 sequence (P25095 whole entry): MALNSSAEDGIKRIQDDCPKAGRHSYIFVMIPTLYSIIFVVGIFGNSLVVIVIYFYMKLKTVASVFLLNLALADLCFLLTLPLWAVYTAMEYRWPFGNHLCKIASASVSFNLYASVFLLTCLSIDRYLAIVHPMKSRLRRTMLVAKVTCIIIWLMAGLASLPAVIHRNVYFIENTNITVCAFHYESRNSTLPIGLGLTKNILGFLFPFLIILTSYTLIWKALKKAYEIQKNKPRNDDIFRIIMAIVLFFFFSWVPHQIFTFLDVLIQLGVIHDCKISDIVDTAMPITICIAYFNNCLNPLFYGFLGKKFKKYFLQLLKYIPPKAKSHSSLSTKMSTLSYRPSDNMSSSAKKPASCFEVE

Rattus norvegicus [6] = assay: Compound was evaluated for maximum decrease in mean arterial pressure after an intravenous dose of 10.0 mg/kg in rats; format: functional, Artery; summary of the method: as §2
Rattus norvegicus [7] = assay: Compound was evaluated for maximum decrease in mean arterial pressure after an intragastric dose of 1.0 mg/kg in rats; format: functional, Artery; summary of the method: as §1
Rattus norvegicus [8] = assay: Compound was evaluated for maximum decrease in mean arterial pressure after an intravenous dose of 1.0 mg/kg in rats; format: functional, Artery; summary of the method: as §2
Rattus norvegicus [9] = assay: Compound was evaluated for maximum decrease in mean arterial pressure after an intravenous dose of 3.0 mg/kg in rats; format: functional, Artery; summary of the method: as §2
[10] = biological target: Angiotensin II receptor (AT-1) type-1 (Rattus norvegicus) (UniProt P29089+P25095); assay: Compound was evaluated for the in vitro inhibition of specific binding of [125I]-A II to Angiotensin II receptor, type 1 in rat liver membrane at 100 nM.
Rattus norvegicus [11] = assay: Compound was evaluated for maximum decrease in mean arterial pressure after an intravenous dose of 0.1 mg/kg in rats; format: functional, Artery; summary of the method: as §2
Rattus norvegicus [12] = assay: Compound was evaluated for maximum decrease in mean arterial pressure after an intragastric dose of 0.1 mg/kg in rats; format: functional, Artery; summary of the method: as §1
Rattus norvegicus [13] = assay: Compound was evaluated for maximum decrease in mean arterial pressure after an intragastric dose of 30.0 mg/kg in rats; format: functional, Artery; summary of the method: as §1
Rattus norvegicus [14] = assay: Compound was evaluated for maximum decrease in mean arterial pressure after an intragastric dose of 0.3 mg/kg in rats; format: functional, Artery; summary of the method: as §1

In the case of `Cc1nc(C)c2c(O)cc(=O)n(Cc3ccc(-c4ccccc4-c4nn[nH]n4)cc3)c2n1` [ENOLTASOSARTAN], the MAP (Rattus norvegicus [1]) is reported as 66 mmHg, the MAP (Rattus norvegicus [2]) is reported as 39 mmHg and the MAP (Rattus norvegicus [3]) is reported as 67 mmHg. The MAP (Rattus norvegicus [4]) was 34 mmHg and the IC50 [5] was 0.17 nM.
With `Cc1nc(CO)nc2c1c(O)cc(=O)n2Cc1ccc(-c2ccccc2-c2nn[nH]n2)cc1` the IC50 [5] was 0.41 nM.
`Cc1nc(C)c2c(n1)N(Cc1ccc(-c3ccccc3-c3nn[nH]n3)cc1)C(=O)CC2O` (centres undefined) was tested, and the MAP (Rattus norvegicus [1]) was 71 mmHg, the MAP (Rattus norvegicus [2]) was 54 mmHg and the MAP (Rattus norvegicus [6]) was 41 mmHg. For the same compound, the MAP (Rattus norvegicus [7]) was 55 mmHg, the MAP (Rattus norvegicus [8]) was 51 mmHg and the MAP (Rattus norvegicus [9]) was 47 mmHg.
For `Cc1nc(C)c2c(n1)N(Cc1ccc(-c3ccccc3-c3nnn(C4OC(C(=O)O)C(O)C(O)C4O)n3)cc1)C(=O)CC2` (centres undefined), the inhibition [10] was 3.5%.
`Cc1nc(C)c2c(n1)N(Cc1ccc(-c3ccccc3-c3nnn[nH]3)cc1)C(=O)CC2` [TASOSARTAN] showed an MAP (Rattus norvegicus [11]) of 37 mmHg, an MAP (Rattus norvegicus [12]) of 6 mmHg and an MAP (Rattus norvegicus [1]) of 81 mmHg. For the same compound, the MAP (Rattus norvegicus [2]) was 76 mmHg, the MAP (Rattus norvegicus [7]) was 71 mmHg and the MAP (Rattus norvegicus [8]) was 53 mmHg. It also gave an MAP (Rattus norvegicus [13]) of 80 mmHg, an MAP (Rattus norvegicus [9]) of 54 mmHg and an IC50 [5] of 1.2 nM. It also gave an MAP (Rattus norvegicus [14]) of 45 mmHg.
Work on `Cc1nc(C)c2ccc(=O)n(Cc3ccc(-c4ccccc4-c4nn[nH]n4)cc3)c2n1` yielded an IC50 [5] of 6.5 nM.
